Measured values published in ChEMBL document CHEMBL4014336 (J Med Chem, 2017).

Key:
Cynomolgus monkey [1] = assay: In vivo inhibition of 11beta-HSD1 in non-fasting diet-induced obese cynomolgus monkey assessed as decrease in corticosterone excursion in plasma pretreated via oral gavage for 30 mins followed by DHC administration measured up to 60 mins by enzyme immunosorbent assay; format: functional; conditions: Macaca fascicularis
Method in brief: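 Cynomolgus monkeys given test compound at a predetermined time before the experiment, chosen from its pharmacokinetics. Substrate DHC (rodent substrate, used in place of cortisone) given afterwards. Blood sampled at various times. Design otherwise similar to the mouse DHC challenge.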

Cynomolgus monkey [2] = assay: Toxicity in cynomolgus monkey assessed as HPA axis activation by measuring increase in DHEA level at 10 mg/kg for 7 days; format: organism-based, Macaca fascicularis; conditions: in vivo, 168 h
Cynomolgus monkey [3] = assay: Toxicity in cynomolgus monkey assessed as HPA axis activation by measuring increase in DHEAS level at 10 mg/kg for 7 days; format: organism-based, Macaca fascicularis; conditions: in vivo, 168 h
Cynomolgus monkey [4] = assay: Toxicity in cynomolgus monkey assessed as HPA axis activation by measuring increase in cortisol level at 10 mg/kg for 7 days; format: organism-based, Macaca fascicularis; conditions: in vivo, 168 h
[5] = Metabolic stability in human liver microsomes assessed as UGT-mediated glucuronidation of compound by measuring half life in presence of UDPGA; format: ADME
Method in brief: (§1)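 Liver microsomal glucuronidation incubations in the presence of UDPGA; parent half-life determined.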

[6] = Metabolic stability in mouse liver microsomes assessed as UGT-mediated glucuronidation of compound by measuring half life in presence of UDPGA; format: ADME; method in brief: as §1
[7] = (§2) Metabolic stability in human liver microsomes assessed as parent compound remaining after 10 mins; format: ADME, microsome; conditions: liver microsomes, read-out: Stability
Method in brief: (§3)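 Parent compound remaining after a 10 min incubation with human, mouse or rat liver microsomes.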

[8] = (§4) Metabolic stability in mouse liver microsomes assessed as parent compound remaining after 10 mins; format: ADME, microsome; conditions: liver microsomes, read-out: Stability; method in brief: as §3
[9] = target: T1, Nuclear receptor subfamily 1 group I member 2 (Homo sapiens, UniProt O75469); assay: Activation of PXR (unknown origin); format: ADME
T1 sequence (O75469 whole entry): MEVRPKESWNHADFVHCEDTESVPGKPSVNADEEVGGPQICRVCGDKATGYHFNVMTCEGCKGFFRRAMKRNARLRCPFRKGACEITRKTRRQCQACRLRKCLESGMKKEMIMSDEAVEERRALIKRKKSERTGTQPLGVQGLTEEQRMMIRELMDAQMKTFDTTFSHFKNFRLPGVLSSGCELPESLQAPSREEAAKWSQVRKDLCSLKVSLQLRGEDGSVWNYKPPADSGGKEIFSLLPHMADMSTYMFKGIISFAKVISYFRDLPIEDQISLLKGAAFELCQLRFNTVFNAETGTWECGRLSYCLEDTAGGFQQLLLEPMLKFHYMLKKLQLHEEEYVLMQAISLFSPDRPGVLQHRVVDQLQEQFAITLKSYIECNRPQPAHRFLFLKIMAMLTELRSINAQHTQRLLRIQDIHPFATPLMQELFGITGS
Method in brief: (§5)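 PXR transactivation assay; EC50 and maximal activation (Ymax, % of control) reported.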

[10] = (§6) Metabolic stability in rat liver microsomes assessed as parent compound remaining after 10 mins; format: ADME, microsome; conditions: liver microsomes, read-out: Stability; method in brief: as §3
[11] = target: 11-beta-hydroxysteroid dehydrogenase 1 (Mus musculus, UniProt P50172)
11-beta-hydroxysteroid dehydrogenase 1, sequence (P50172 whole entry): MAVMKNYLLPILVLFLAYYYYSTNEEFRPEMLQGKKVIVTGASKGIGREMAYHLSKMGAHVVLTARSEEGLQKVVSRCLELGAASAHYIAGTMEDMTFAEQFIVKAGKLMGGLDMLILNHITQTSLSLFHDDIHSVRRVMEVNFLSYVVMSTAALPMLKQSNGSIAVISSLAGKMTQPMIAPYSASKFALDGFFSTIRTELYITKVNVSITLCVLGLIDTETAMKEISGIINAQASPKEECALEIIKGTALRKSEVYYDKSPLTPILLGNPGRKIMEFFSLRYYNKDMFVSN

PXR = PXR (Homo sapiens, UniProt O75469); assay: Activation of PXR (unknown origin) relative to control; format: ADME; method in brief: as §5
Liver [12] = assay: as §6; format: ADME, microsome; conditions: microsomes, 10 min; method in brief: as §3
Liver [13] = assay: as §2; format: ADME, microsome; conditions: microsomes, 10 min; method in brief: as §3
[14] = Inhibition of cynomolgus monkey 11beta-HSD1; parameters: species or system Macaca fascicularis
Liver [15] = assay: as §4; format: ADME, microsome; conditions: microsomes, 10 min; method in brief: as §3
Mus musculus = assay: In vivo inhibition of 11beta-HSD1 in po dosed non-fasting diet-induced obese mouse assessed as decrease in corticosterone excursion in plasma pretreated for 60 mins followed by DHC administration measured up to 120 mins by enzyme immunosorbent assay; format: functional
Method in brief: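 Nonfasting diet-induced obese male mice, groups of n = 6 matched for body weight; tail bleed at −60 min, then oral vehicle (0.5% Methocel, 0.1% Tween 80 in water) or drug. At 60 min, bleed and oral DHC 10 mg/kg. Bleeds at 30, 60 and 120 min post-DHC. Plasma corticosterone measured by enzyme immunosorbent assay; drug levels in terminal bleed.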

Compound	remaining at 10 min [7]	remaining at 10 min [8]	remaining at 10 min [10]	further results
O=C(O)CC1(c2ccc(F)cc2)C2CC3CC(C2)CC1C3 (stereo unspecified)	–	–	–	ED50 (Cynomolgus monkey [1]): 0.3 mg/kg; Activity (Cynomolgus monkey [2]): Toxic; Activity (Cynomolgus monkey [3]): Toxic; Activity (Cynomolgus monkey [4]): Toxic
Fc1ccc(C2(Cc3nnn[nH]3)C3CC4CC(C3)CC2C4)cc1 (stereo unspecified)	–	–	–	half-life [5]: > 2 h; half-life [6]: > 1 h
N#CC12CC3CC(C1)C(CC(=O)N1CC(O)C1)(c1ccc(F)cc1)C(C3)C2 (stereo unspecified)	62%	42%	46%	EC50 [9]: > 50000 nM
O=C(CC1(c2ccc(F)cc2)C2CC3CC(C2)CC1C3)N1CC[C@@H]1CO (stereo partly specified)	–	–	–	IC50 [11]: 12 nM
O=C(CC1(c2ccc(F)cc2)C2CC3CC(C2)CC1C3)N1CC(O)C1 (stereo unspecified)	–	–	–	EC50 [9]: 6700 nM; Emax (PXR): 37%
NC(=O)C12CC3CC(C1)C(CC(=O)N1CC(O)C1)(c1ccc(F)cc1)C(C3)C2 (stereo unspecified)	82 to 100%	73 to 77%	62 to 79%	EC50 [9]: > 50000 nM
O=C(CC1(c2ccc(F)cc2)C2CC3CC(C2)CC1C3)N1CC[C@H]1CO (stereo partly specified)	–	–	–	IC50 [11]: 1850 nM
NC(=O)CC1(c2ccc(F)cc2)C2CC3CC(C2)CC1C3 (stereo unspecified)	–	–	–	half-life [5]: > 2 h; half-life [6]: > 2 h
COC12CC3CC(C1)C(CC(=O)N1CC(O)C1)(c1ccc(F)cc1)C(C3)C2 (stereo unspecified)	27 to 72%	17 to 55%	6 to 14%	EC50 [9]: > 50000 nM
O=C(CC1(c2ccc(F)cc2)C2CC3CC1CC(F)(C3)C2)N1CC(O)C1 (stereo unspecified)	38 to 69%	13 to 38%	5 to 9%	EC50 [9]: > 25000 nM
O=C(CC1(c2ccc(F)cc2)C2CC3CC1CC(O)(C3)C2)N1CC(O)C1 (stereo unspecified)	100%	80 to 100%	82 to 85%	EC50 [9]: > 50000 nM
Cc1cccc(C2(CC(=O)N3CC(O)C3)C3CC4CC2CC(C3)C4O)c1 (racemic)	84%	54%	22%	–
NC(=O)C1C2CC3CC1CC(C2)C3(CC(=O)N1CC(O)C1)c1ccc(F)cc1 (racemic)	100%	99%	92%	–
O=C(CC1(c2cccnc2)C2CC3CC1CC(C2)C3O)N1CC(O)C1 (racemic)	86%	58%	92%	–
O=C(CC1(C2CCCCC2)C2CC3CC1CC(C2)C3O)N1CC(O)C1 (racemic)	100%	24%	14%	–
O=C(CC1(c2ccc(F)cc2)C2CC3CC1CC(C2)C3O)N1CC(O)C1 (racemic)	95%	92%	–	IC50 [11]: 43 nM; EC50 [9]: > 50000 nM; Emax (PXR): 4%; Stability (Liver [12]): 88%
O=C(CC1(c2ccc(C(F)(F)F)cc2)C2CC3CC1CC(C2)C3O)N1CC(O)C1 (racemic)	57%	71%	0%	–
O=C(CC1(c2ccncc2)C2CC3CC1CC(C2)C3O)N1CC(O)C1 (racemic)	92%	94%	100%	–
CC1(O)C2CC3CC(C2)C(CC(=O)N2CC(O)C2)(c2ccc(F)cc2)C1C3 (racemic)	41%	17%	23%	EC50 [9]: > 50000 nM

Compound	remaining at 10 min [7]	remaining at 10 min [8]	remaining at 10 min [10]	further results
Cc1ccc(C2(CC(=O)N3CC(O)C3)C3CC4CC2CC(C3)C4O)cc1 (racemic)	75%	72%	26%	–
N#CC1C2CC3CC1CC(C2)C3(CC(=O)N1CC(O)C1)c1ccc(F)cc1 (racemic)	53%	47%	27%	–
O=C(CC1(c2ccc(Cl)cc2)C2CC3CC1CC(C2)C3O)N1CC(O)C1 (racemic)	81%	73%	58%	–
O=C(CC1(c2ccccn2)C2CC3CC1CC(C2)C3O)N1CC(O)C1 (racemic)	100%	93%	90%	–
Cc1ccccc1C1(CC(=O)N2CC(O)C2)C2CC3CC1CC(C2)C3O (racemic)	62%	77%	25%	–
CC1(O)C2CC3CC1CC(C2)C3(CC(=O)N1CC(O)C1)c1ccc(F)cc1 (racemic)	84%	66%	47%	–
CS(=O)(=O)c1ccc(C2(CC(=O)N3CC(O)C3)C3CC4CC2CC(C3)C4O)cc1 (racemic)	100%	100%	98%	–
O=C(CC1(c2ccc(F)cc2)C2CC3CC(C2)CC1(O)C3)N1CC(O)C1 (racemic)	25%	11%	2%	EC50 [9]: > 50000 nM
O=C(CC1(c2cccc(Cl)c2)C2CC3CC1CC(C2)C3O)N1CC(O)C1 (racemic)	85%	66%	37%	–
O=C(CC1(Cc2ccccc2)C2CC3CC1CC(C2)C3O)N1CC(O)C1 (racemic)	63%	33%	3%	–
O=C(CC1(c2ccc(-c3ccncc3)cc2)C2CC3CC1CC(C2)C3O)N1CC(O)C1 (racemic)	28%	42%	53%	–
COc1ccc(C2(CC(=O)N3CC(O)C3)C3CC4CC2CC(C3)C4O)cc1 (racemic)	98%	71%	70%	–
O=C(CC1(c2ccc(-c3ccc(F)cc3)cc2)C2CC3CC1CC(C2)C3O)N1CC(O)C1 (racemic)	39%	10%	5%	–
N#Cc1ccc(C2(CC(=O)N3CC(O)C3)C3CC4CC2CC(C3)C4O)cc1 (racemic)	100%	87%	95%	–
O=C(CC1(c2ccccc2)C2CC3CC1CC(C2)C3O)N1CC(O)C1 (racemic) [BMS-816336]	88%	82%	–	IC50 [11]: 68 nM; Stability (Liver [12]): 72%
O=C(CC1(c2ccc(F)cc2)C2CC3CC1CC(C2)C3O)N1CC(O)C1 (single isomer, unassigned; enantiomer 2)	–	–	–	Stability (Liver [13]): 90%; IC50 [14]: 6.9 nM; Stability (Liver [15]): 82%; Stability (Liver [12]): 75%
O=C(CC1(c2ccc(F)cc2)C2CC3CC1CC(C2)C3O)N1CC(O)C1 (stereo in doubt)	–	–	–	IC50 [11]: 150 nM; Stability (Liver [13]): 85%; IC50 [14]: 24.8 nM; Stability (Liver [15]): 78%; Stability (Liver [12]): 58%
O=C(CC1(c2ccccc2)C2CC3CC1CC(C2)C3O)N1CC(O)C1 (stereo in doubt; form 1)	–	–	–	Stability (Liver [13]): 89%; IC50 [14]: 16 nM; Stability (Liver [15]): 65%; Stability (Liver [12]): 36%
O=C(CC1(c2ccccc2)C2CC3CC1CC(C2)C3O)N1CC(O)C1 (stereo in doubt; form 2)	–	–	–	inhibition (Mus musculus): Dose-dependent effect
